≈ marks a conversion by molar mass, not a printed value.

Data set [1] concerns the target T1, Gonadotropin-releasing hormone receptor (Rattus norvegicus, UniProt P30969).
T1 sequence (P30969 whole entry): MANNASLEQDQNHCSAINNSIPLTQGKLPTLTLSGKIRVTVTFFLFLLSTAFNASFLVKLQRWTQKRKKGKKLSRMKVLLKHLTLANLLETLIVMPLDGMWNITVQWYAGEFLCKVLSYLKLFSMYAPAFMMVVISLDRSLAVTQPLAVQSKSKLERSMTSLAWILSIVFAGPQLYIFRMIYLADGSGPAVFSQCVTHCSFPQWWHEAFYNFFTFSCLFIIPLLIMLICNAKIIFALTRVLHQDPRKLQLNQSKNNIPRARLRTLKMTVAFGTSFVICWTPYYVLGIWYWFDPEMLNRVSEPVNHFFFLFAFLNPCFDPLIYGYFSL
Put plainly: Displacement of [125I]-(D-Trp6)-GnRH from rat GnRH receptor. The method, boiled down: (§1)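 Competition binding at overexpressed human or rat GnRH receptors against 125I-(D-Trp6)-GnRH; IC50 averaged from two independent experiments run in triplicate.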
(In a radioligand displacement assay an active substance lowers the binding of a labelled ligand.)

Data set [2] has as its target T2, Gonadotropin-releasing hormone receptor (Homo sapiens, UniProt P30968).
T2 sequence (P30968 whole entry): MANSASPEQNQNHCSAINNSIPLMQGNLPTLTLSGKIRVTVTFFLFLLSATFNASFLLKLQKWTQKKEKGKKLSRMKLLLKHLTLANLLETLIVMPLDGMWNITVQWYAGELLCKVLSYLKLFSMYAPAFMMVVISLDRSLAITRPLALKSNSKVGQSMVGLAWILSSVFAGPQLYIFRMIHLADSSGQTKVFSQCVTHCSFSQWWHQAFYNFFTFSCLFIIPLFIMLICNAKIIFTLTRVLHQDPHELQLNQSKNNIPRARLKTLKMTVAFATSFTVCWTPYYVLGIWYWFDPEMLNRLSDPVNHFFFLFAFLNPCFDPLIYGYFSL
The data set can be described thus: Displacement of [125I]-(D-Trp6)-GnRH from human GnRH receptor. In outline:
as §1

The target in data set [3] is T3, Gonadotropin-releasing hormone receptor (Homo sapiens) (UniProt P30968).
T3 sequence (whole entry): T2 sequence (P30968 whole entry)
Put plainly: Displacement of [125I]-(D-Trp6)-GnRH from human GnRH receptor at 50 nM.

Data set [4] in a line: Solubility at pH 7.4. The format is physicochemical. The settings on record: buffer.
Data set [5] can be described thus: Metabolic stability in rat liver microsomes assessed as half life. The format is ADME, Microsome.
Data set [6] deals with T2, Gonadotropin-releasing hormone receptor. The data set can be described thus: Antagonist activity at human recombinant GnRH receptor expressed in HEK293 cells assessed as reduction in (D-Trp6)-GnRH-stimulated IP production by whole cell assay. The format is functional, cell-based. The method, boiled down:
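Whole-cell assay, cells stimulated with (D-Trp6)-GnRH; compound-driven reduction of inositol phosphate read as IC50.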

Data set [7] can be described thus: Reduction in leutinizing hormone release in (D-Trp6)-GnRH-stimulated rat primary pituitary cells by RIA. The format is functional, cell-based. As to conditions: Pituitary gland cell. In outline:
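Primary rat pituitary cells stimulated with (D-Trp6)-GnRH; compound-driven reduction of LH release read as IC50.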

In data set [8] the target is CYP3A4 (Homo sapiens, UniProt P08684). The data set can be described thus: Inhibition of CYP3A4 at 3 uM. The format is ADME.
Chain of CYP3A4 (P08684 whole entry): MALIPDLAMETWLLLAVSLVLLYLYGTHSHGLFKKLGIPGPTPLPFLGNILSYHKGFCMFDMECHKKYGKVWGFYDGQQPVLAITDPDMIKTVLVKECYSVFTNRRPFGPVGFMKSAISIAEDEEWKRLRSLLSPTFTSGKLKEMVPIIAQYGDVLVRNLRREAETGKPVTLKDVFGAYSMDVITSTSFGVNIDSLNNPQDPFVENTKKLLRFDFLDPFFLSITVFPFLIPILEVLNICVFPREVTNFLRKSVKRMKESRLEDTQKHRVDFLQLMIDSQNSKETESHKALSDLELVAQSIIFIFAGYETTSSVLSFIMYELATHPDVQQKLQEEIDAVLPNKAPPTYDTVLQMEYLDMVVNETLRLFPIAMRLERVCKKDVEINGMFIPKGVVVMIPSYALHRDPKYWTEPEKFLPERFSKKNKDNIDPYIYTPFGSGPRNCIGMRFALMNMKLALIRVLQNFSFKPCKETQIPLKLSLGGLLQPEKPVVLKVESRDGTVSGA
Data set [9] concerns the target CYP2C9 (Homo sapiens, UniProt P11712). The data set can be described thus: Inhibition of CYP2C9 at 3 uM. The format is ADME.
Data set [10] addresses CYP2D6 (Homo sapiens, UniProt P10635). Put plainly: Inhibition of CYP2D6 at 3 uM. The format is ADME.
Data set [11] is described as follows: Metabolic stability in rat liver microsomes assessed as compound remaining at 1 uM after 15 mins. The format is ADME, Microsome. The settings on record: read-out: Stability. (In general: Microsomes from liver hold many membrane-bound enzymes, among them those of drug oxidation.)

Chain of CYP2D6 (P10635 whole entry): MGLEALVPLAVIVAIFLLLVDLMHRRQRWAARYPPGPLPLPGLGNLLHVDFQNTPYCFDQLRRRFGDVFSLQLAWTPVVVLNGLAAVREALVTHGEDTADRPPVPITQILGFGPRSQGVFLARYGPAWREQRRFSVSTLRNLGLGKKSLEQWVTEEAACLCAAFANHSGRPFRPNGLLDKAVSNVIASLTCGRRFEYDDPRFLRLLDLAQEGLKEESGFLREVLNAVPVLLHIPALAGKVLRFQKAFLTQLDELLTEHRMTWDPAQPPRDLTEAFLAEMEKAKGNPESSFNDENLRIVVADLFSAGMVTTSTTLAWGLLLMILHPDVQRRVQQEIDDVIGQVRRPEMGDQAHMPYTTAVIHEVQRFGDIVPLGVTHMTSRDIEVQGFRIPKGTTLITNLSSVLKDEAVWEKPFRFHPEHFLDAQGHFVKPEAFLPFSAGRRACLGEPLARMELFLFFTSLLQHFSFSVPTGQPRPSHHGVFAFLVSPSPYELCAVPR
Chain of CYP2C9 (P11712 whole entry): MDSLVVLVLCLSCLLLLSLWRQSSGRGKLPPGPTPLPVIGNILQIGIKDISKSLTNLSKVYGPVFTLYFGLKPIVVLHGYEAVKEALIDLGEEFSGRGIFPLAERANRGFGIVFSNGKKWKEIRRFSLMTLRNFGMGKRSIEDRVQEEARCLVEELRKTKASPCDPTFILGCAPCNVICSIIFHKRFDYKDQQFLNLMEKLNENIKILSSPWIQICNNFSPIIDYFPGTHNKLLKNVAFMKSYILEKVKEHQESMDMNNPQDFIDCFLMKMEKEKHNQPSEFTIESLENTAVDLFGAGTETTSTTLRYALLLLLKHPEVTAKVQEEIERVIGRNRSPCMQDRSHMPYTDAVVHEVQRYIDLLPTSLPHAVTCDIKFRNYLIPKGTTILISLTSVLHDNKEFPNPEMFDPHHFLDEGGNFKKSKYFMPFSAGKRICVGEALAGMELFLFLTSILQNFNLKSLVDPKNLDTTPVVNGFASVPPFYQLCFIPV

The IC50 is the midpoint of a concentration-inhibition curve. Consider `Cc1nc(C)c(CN2CCN(c3cccc4[nH]c(-c5ccc(C(C)(C)C)cc5)nc34)CC2)o1`, for which the IC50 turned out to be 740 nM in data set [1] and 31 nM in [2].
Take `Cc1nc(C)c(CN2CCN(c3cccc4[nH]c(-c5ccc(C(C)(C)C)cc5)nc34)CC2)s1`: in data set [2], the IC50 worked out at 27 nM.
Molecule `Cc1cc(CN2CCN(c3cccc4[nH]c(-c5ccc(C(C)(C)C)cc5)nc34)CC2)nn1C` displayed an IC50 in data set [2] of 83 nM.
As for `CC(C)(C)c1ccc(-c2nc3c(N4CCN(Cc5ncc[nH]5)CC4)cccc3[nH]2)cc1`, the Activity in data set [3] worked out at 40%.
On the same count and under the same terms, in the case of `CCn1nc(CN2CCN(c3cccc4[nH]c(-c5ccc(C(C)(C)C)cc5)nc34)CC2)cc1C` it was 32%.
Turning to `CCCCc1nc(CN2CCN(c3cccc4[nH]c(-c5ccc(C(C)(C)C)cc5)nc34)CC2)cn1C`, the IC50 in data set [1] stood at 58 nM; in [2], 26 nM.
What is called solubility is how much of the substance goes into solution per volume. Lower therefore signals a poorly soluble substance. The term half-life denotes the time needed for the level to fall by half in the phase considered. For `CCc1nc(CN2CCN(c3cccc4[nH]c(-c5ccc(C(C)(C)C)cc5)nc34)CC2)c(C)n1CC`, the solubility in data set [4] worked out at 25 µg/mL (≈ 51.6 µM). The half-life in [5] was 12 min. Also, the IC50 in [1] is 49 nM; in data set [6], 13 nM; in data set [7], 296 nM; in data set [2], 8 nM.
In general, inhibition refers to the relative decrease from the control value, in per cent. Low readings indicate little suppression, high ones strong suppression. For the molecule `Cc1nc(CN2CCN(c3cccc4[nH]c(-c5ccc(C(C)(C)C)cc5)nc34)CC2)cn1C`, the figures for the inhibition at 3 µM in [8], in data set [9] and in data set [10] were 66%, 12% and 3%, respectively. For the same molecule, the solubility in data set [4] stood at 51 µg/mL (≈ 115 µM). Besides, the half-life in data set [5] turned out to be 9 min. In addition, the IC50 was determined as 34 nM in data set [1], 23 nM in data set [6], 300 nM in data set [7] and 10 nM in data set [2].
Molecule `Cc1n[nH]c(C)c1CN1CCN(c2cccc3[nH]c(-c4ccc(C(C)(C)C)cc4)nc23)CC1` registered an IC50 in data set [2] of 68 nM.
`CCn1cc(CN2CCN(c3cccc4[nH]c(-c5ccc(C(C)(C)C)cc5)nc34)CC2)c(=O)[nH]c1=O`: the remaining at 0.25 h, 1 µM in [11] is 12%. Further, the figures for the inhibition at 3 µM in [8], in data set [9] and in [10] were 74%, 34% and 0%, respectively. For the same molecule, the solubility in data set [4] amounted to 13 µg/mL (≈ 26.7 µM). For the same molecule, the half-life in [5] was 5 min. In data set [7], this molecule came in with an IC50 of 59 nM.
As to `CCc1nc(CN2CCN(c3cccc4[nH]c(-c5ccc(C(C)(C)C)cc5)nc34)CC2)cn1C`, the IC50 in [1] was 78 nM; in data set [2], 18 nM.
Take `CCCn1c(CC)nc(CN2CCN(c3cccc4[nH]c(-c5ccc(C(C)(C)C)cc5)nc34)CC2)c1C`: the IC50 in [1] worked out at 57 nM; in [2] it was 29 nM.
Taken in the same sequence, the figures for `Cn1cnc(CN2CCN(c3cccc4[nH]c(-c5ccc(C(C)(C)C)cc5)nc34)CC2)c1` were 98 nM and 33 nM.
For `CCc1nc(CN2CCN(c3cccc4[nH]c(-c5ccc(C(C)(C)C)cc5)nc34)CC2)cn1CC`, the IC50 in data set [1] is 69 nM; in [2] it was 11 nM.
With `Cn1nccc1CN1CCN(c2cccc3[nH]c(-c4ccc(C(C)(C)C)cc4)nc23)CC1`, the Activity in data set [3] is 25%.
For the molecule `CC(C)(C)c1ccc(-c2nc3c(N4CCN(Cc5cnc[nH]5)CC4)cccc3[nH]2)cc1`, the IC50 in data set [1] came out at 290 nM; in data set [2], 21 nM.
Consider `CCc1cc(CN2CCN(c3cccc4[nH]c(-c5ccc(C(C)(C)C)cc5)nc34)CC2)n(C)n1`, for which the IC50 in data set [1] is 250 nM; in [2] it was 22 nM.
Regarding `CC(C)(C)c1ccc(-c2nc3c(N4CCN(Cc5ccco5)CC4)cccc3[nH]2)cc1`, the Activity in data set [3] was found to be 12%.
As for `CCc1nc(C)c(CN2CCN(c3cccc4[nH]c(-c5ccc(C(C)(C)C)cc5)nc34)CC2)s1`, the IC50 in [1] turned out to be 120 nM; in data set [2], 20 nM.
For the molecule `CCc1cc(CN2CCN(c3cccc4[nH]c(-c5ccc(C(C)(C)C)cc5)nc34)CC2)nn1C`, the results for the IC50 in data set [1] and in data set [2] were 350 nM and 43 nM, respectively.
Take `Cc1ncoc1CN1CCN(c2cccc3[nH]c(-c4ccc(C(C)(C)C)cc4)nc23)CC1`: the IC50 amounted to 850 nM in data set [1] and 90 nM in data set [2].
Consider `CC(C)(C)c1ccc(-c2nc3c(N4CCN(Cc5nccs5)CC4)cccc3[nH]2)cc1`, for which the Activity in data set [3] is 26%.
Molecule `Cn1cccc1CN1CCN(c2cccc3[nH]c(-c4ccc(C(C)(C)C)cc4)nc23)CC1` displayed an Activity in data set [3] of 6%.
As for `CCc1nc(CN2CCN(c3cccc4[nH]c(-c5ccc(C(C)(C)C)cc5)nc34)CC2)c(C)o1`, the IC50 in [1] came out at 550 nM; in data set [2] it was 27 nM.
In the case of `CCCn1c(CC)nc(C)c1CN1CCN(c2cccc3[nH]c(-c4ccc(C(C)(C)C)cc4)nc23)CC1`, the IC50 turned out to be 120 nM in data set [1] and 57 nM in data set [2].
Consider `CC(C)(C)c1ccc(-c2nc3c(N4CCN(Cc5cccs5)CC4)cccc3[nH]2)cc1`, for which the Activity in [3] came out at 24%.
For `CCc1nc(C)sc1CN1CCN(c2cccc3[nH]c(-c4ccc(C(C)(C)C)cc4)nc23)CC1`, the Activity in data set [3] was determined as 26%.
In turn, `CC(C)(C)c1ccc(-c2nc3c(N4CCN(Cc5ccsc5)CC4)cccc3[nH]2)cc1` had an Activity in data set [3] of 6%.
As for `Cc1c(CN2CCN(c3cccc4[nH]c(-c5ccc(C(C)(C)C)cc5)nc34)CC2)ncn1C(C)C`, the IC50 in data set [1] was determined as 61 nM; in data set [2], 19 nM.
Turning to `CC(C)(C)c1ccc(-c2nc3c(N4CCN(Cc5ccoc5)CC4)cccc3[nH]2)cc1`, the Activity in data set [3] was 20%.
As for `CCCn1cnc(CN2CCN(c3cccc4[nH]c(-c5ccc(C(C)(C)C)cc5)nc34)CC2)c1C`, the IC50 in [1] came to 47 nM; in data set [2] it was 12 nM.
For the molecule `CCCCc1nc(C)c(CN2CCN(c3cccc4[nH]c(-c5ccc(C(C)(C)C)cc5)nc34)CC2)s1`, in data set [3], the Activity was found to be 4%.
In the case of `CCn1cc(CN2CCN(c3cccc4[nH]c(-c5ccc(C(C)(C)C)cc5)nc34)CC2)nc1C`, the IC50 in data set [1] is 51 nM; in data set [2] it was 10 nM.
With `Cc1nn(C)c(C)c1CN1CCN(c2cccc3[nH]c(-c4ccc(C(C)(C)C)cc4)nc23)CC1`, the IC50 in data set [1] worked out at 450 nM; in [2] it was 38 nM.
As for `Cc1cc(CN2CCN(c3cccc4[nH]c(-c5ccc(C(C)(C)C)cc5)nc34)CC2)n(C)n1`, the values for the IC50 in data set [1] and in data set [2] were 310 nM and 23 nM, respectively.
In turn, `CC(C)(C)c1ccc(-c2nc3c(N4CCN(Cc5ccc[nH]5)CC4)cccc3[nH]2)cc1` gave an Activity in [3] of 7%.
On to `Cc1nc(CN2CCN(c3cccc4[nH]c(-c5ccc(C(C)(C)C)cc5)nc34)CC2)c(C)s1`, for which the concentration for half-maximal inhibition (IC50) in [2] came to 21 nM.
For the molecule `CCCCn1cnc(C)c1CN1CCN(c2cccc3[nH]c(-c4ccc(C(C)(C)C)cc4)nc23)CC1`, the Activity in data set [3] was 67%.
In the case of `Cc1ccc(CN2CCN(c3cccc4[nH]c(-c5ccc(C(C)(C)C)cc5)nc34)CC2)o1`, in [2], the IC50 was 705 nM.
In the case of `Cc1nc(CN2CCN(c3cccc4[nH]c(-c5ccc(C(C)(C)C)cc5)nc34)CC2)c[nH]1`, the inhibition at 3 µM came to 85% in data set [8], 23% in data set [9] and 14% in data set [10]. In addition, in [4], the solubility was 46 µg/mL (≈ 107 µM). In addition, the half-life in data set [5] was more than 30 min. In addition, the IC50 was 28 nM in data set [1], 44 nM in data set [6], 250 nM in data set [7] and 7.5 nM in data set [2].
For the molecule `CCc1nc(C)c(CN2CCN(c3cccc4[nH]c(-c5ccc(C(C)(C)C)cc5)nc34)CC2)o1`, the IC50 in data set [1] was determined as 320 nM; in [2], 37 nM.
Turning to `CCCCn1cnc(CN2CCN(c3cccc4[nH]c(-c5ccc(C(C)(C)C)cc5)nc34)CC2)c1C`, the inhibition at 3 µM in [8] was 84%; in data set [9], 53%; in data set [10], 21%. For the same molecule, the solubility in data set [4] is 3 µg/mL (≈ 6.19 µM). The half-life in [5] is more than 30 min. Moreover, the IC50 in data set [1] amounted to 49 nM; in data set [6], 71 nM; in data set [7] it was 570 nM; in data set [2], 46 nM.

(Values after ChEMBL document CHEMBL1153337, “Small molecule antagonists of the gonadotropin-releasing hormone (GnRH) receptor: structure-activity relationships of small heterocyclic groups appended to the 2-phenyl-4-piperazinyl-benzimidazole template” (Bioorg Med Chem Lett, 2009).)
